Assay results: ChEMBL document CHEMBL1151246, “New crinine-type alkaloids with inhibitory effect on induction of inducible nitric oxide synthase from Crinum yemense” (J Nat Prod, 2004)

What was measured:
Macrophage [1] = experiment: Inhibition of LPS-induced NO production in ddY mouse macrophages at 30 uM after 20 hrs by Griess reagent assay relative to control; format: functional
In short: (§1)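 Thioglycolate-elicited peritoneal macrophages from male ddY mice were precultured 1 h; nonadherent cells were washed off. Adherent cells (5 × 10⁵/well, RPMI 1640 with 5% FCS) were exposed 20 h to 10 μg/mL LPS with compound (1–100 μM, 0.5% DMSO final). Nitrite in the medium was measured with Griess reagent. Inhibition = (A−B)/(A−C) × 100 against LPS-only and unstimulated wells; IC50 was read graphically, N = 4, means ± SEM.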

Macrophage [2] = experiment: Inhibition of LPS-induced NO production in ddY mouse macrophages at 3 uM after 20 hrs by Griess reagent assay relative to control; format: functional; in short: as §1
Macrophage [3] = experiment: Inhibition of LPS-induced NO production in ddY mouse macrophages at 10 uM after 20 hrs by Griess reagent assay relative to control; format: functional; in short: as §1
Macrophage [4] = experiment: Inhibition of LPS-induced NO production in ddY mouse macrophages after 20 hrs by Griess reagent assay; format: functional, cell-based; in short: as §1
Macrophage [5] = experiment: Inhibition of LPS-induced NO production in ddY mouse macrophages at 1 uM after 20 hrs by Griess reagent assay relative to control; format: functional; in short: as §1
Macrophage [6] = experiment: Inhibition of LPS-induced NO production in ddY mouse macrophages at 100 uM after 20 hrs by Griess reagent assay relative to control; format: functional; in short: as §1

| SMILES | inhibition at 30 µM (Macrophage [1]) | inhibition at 3 µM (Macrophage [2]) | inhibition at 10 µM (Macrophage [3]) | IC50 (Macrophage [4]) | inhibition at 1 µM (Macrophage [5]) | inhibition at 100 µM (Macrophage [6]) |
| --- | --- | --- | --- | --- | --- | --- |
| O[C@H]1C=C[C@]23c4cc5c(cc4CN(C[C@@H]2O)[C@H]3C1)OCO5 | 55.6% | 7.4% | 28.6% | 24 µM | 3.1% | 82% |
| CO[C@H]1C=C[C@@]23c4cc5c(cc4CN(C[C@@H]2O)[C@H]3C1)OCO5 | 65.2% | 7.8% | 30.2% | 1.8 µM | 8.1% | 86.1% |
| CO[C@H]1C=C[C@]23c4cc5c(cc4C(O)N(C[C@H]2O)[C@H]3C1)OCO5 (mixture of isomers) | 30.3% | -23.1% | 6.3% | 5.4 µM | -11.2% | 69.5% |
| OC1c2cc3c(cc2[C@]24C=C[C@@H](O)C[C@@H]2N1C[C@H]4O)OCO3 (mixture of isomers) [YEMENINE C] | 18.3% | 1.6% | 0.5% |  | 9.7% | 31.3% |
| O=C(/C=C/c1ccc(O)c(O)c1)OCCc1ccccc1 [CAFFEIC ACID PHENETHYL ESTER] | 93.7% | 1.4% | 68.2% | 15 µM | 3.8% | 99.6% |
| N=C(N)NCCSSCCNC(=N)N [GUANIDINOETHYLDISULFIDE] | 89.7% | 24.4% | 57.9% | 7.4 µM | 6.2% | 97.9% |
| CO[C@H]1[C@@H](OC)C[C@H](C)[C@@H](OC)C2=CC(=O)C=C(NC(=O)/C(C)=C/C=C/[C@H](OC)[C@@H](OC(N)=O)/C(C)=C/[C@@H]1C)C2=O [HERBIMYCIN] |  | 77% |  | 0.094 µM | 48% |  |
| O[C@H]1[C@H]2c3cc4c(cc3CN3CCC(=C[C@@H]1O)[C@H]23)OCO4 [LYCORINE] | 54.4% | 2.8% | 20.6% | 2.5 µM | 0% | 91.4% |
| CNC(=N)NCCC[C@H](N)C(=O)O [TILARGININE] | 34.1% | 10.3% | 15% | 57 µM | 5.9% | 63.1% |
| c1ccc2c(c1)ncc1cc3c(cc12)OCO3 [TRISPHAERIDINE] | -7% | -6.9% | -3.4% |  | -7.1% | 0.3% |
| O[C@@H]1C=C[C@]23CCN(Cc4cc5c(cc42)OCO5)[C@H]3C1 [VITTATINE] | 13.1% | -12.5% | 7.1% |  | -0.2% | 42.4% |
| CC(=O)O[C@H]1C=C[C@]23c4cc5c(cc4CN(C[C@@H]2O)[C@H]3C1)OCO5 [YEMENINE A] | 93% | 38.1% | 69% | 4.9 µM | 10.4% | 98.5% |
